For six compounds, Degranulating activity, ED10 and EC50 results are on record in ChEMBL document CHEMBL1122936, “Facile synthesis of platelet-activating factor and racemic analogues containing unsaturation in the sn-1-alkyl chain” (1985).

Assay type in all cases: functional
The species entered for experiment [1] is Homo sapiens. Nature of the experiment: Desensitizing action on human PMN degranulation response, in the presence of FMLP (17 nM) at the dose of 60 nM. In a few lines:
(§1)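 Human neutrophils (>96% PMN, <5 platelets/100 PMN, no erythrocytes) at 2.6×10^6 cells/mL in Hanks' buffer, 37 °C, 20 min. Preincubated 8 min with desensitizing agent in BSA, or BSA alone. Then cytochalasin B 5 μg/mL for 2–4 min, then challenge 5 min with 200 nM 1-O-hexadecyl PAF or 17 nM FMLP. Read-out is net β-glucuronidase release vs BSA-pretreated cells, 14 experiments, unpaired t-test.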

The species named for experiment [2] is Homo sapiens. Nature of the experiment: Desensitizing action on human PMN degranulation response, in the presence of PAF (200 nM) at the dose of 60 nM. In a few lines: as §1
The species entered for experiment [3] is Homo sapiens. Kind of experiment: Effective dose for lysozyme release in human PMN was measured. In a few lines:
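Human PMN at 2.6×10^6 cells/mL in Hanks' buffer, 37 °C, 20 min. Cytochalasin B 5 μg/mL for 2–4 min, then racemic analogue challenge 5 min, on ice, spun 200g at 4 °C. Net lysozyme release = % of total minus unstimulated release. ED10 extrapolated for 10% net release from curves averaged over ≥5 dose-response experiments.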

The species named for the next experiment is Oryctolagus cuniculus. Kind of experiment: Effective dose for [14C]5-HT release in prelabeled rabbit platelets was measured. The note with it: read-out: ED50 (the source's name). In a few lines:
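Rabbit platelet-rich plasma labeled with [14C]serotonin 1.0 μCi/mL, 37 °C, 15 min. Washed twice, then 5×10^7 platelets/0.2 mL in citrate-free Tyrode's (pH 7.3) with 1 mM Ca2+, 37 °C, 20 min. Challenged 1 min, stopped with formalin on ice, supernatant label counted as % of total cellular label. ED50 extrapolated for 50% release from curves averaged over ≥5 dose-response experiments.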

The species named for experiment [4] is Homo sapiens. Nature of the experiment: Desensitizing action on human PMN degranulation response, in the presence of FMLP (17 nM) at the dose of 10 nM. The method, boiled down: as §1
For experiment [5], the species on record is Homo sapiens. Kind of experiment: Desensitizing action on human PMN degranulation response, in the presence of PAF (200 nM) at the dose of 10 nM. In a few lines:
as §1

The species named for experiment [6] is Homo sapiens. Kind of experiment: Desensitizing action on human PMN degranulation response, in the presence of FMLP (17 nM) at the dose of 9 nM. The method, boiled down: as §1
The species entered for experiment [7] is Homo sapiens. Kind of experiment: Desensitizing action on human PMN degranulation response, in the presence of PAF (200 nM) at the dose of 9 nM. The method, boiled down:
as §1

The species named for experiment [8] is Homo sapiens. Kind of experiment: Desensitizing action on human PMN degranulation response, in the presence of FMLP (17 nM) at the dose of 17 nM. The method, boiled down:
as §1

For experiment [9], the species on record is Homo sapiens. Kind of experiment: Desensitizing action on human PMN degranulation response, in the presence of PAF (200 nM) at the dose of 17 nM. The method, boiled down:
as §1

Experiment [10] is filed under the species Homo sapiens. Kind of experiment: Desensitizing action on human PMN degranulation response, in the presence of FMLP (17 nM) at the dose of 8 nM. In a few lines:
(§2)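 Human neutrophils (>96% PMN, <5 platelets/100 PMN, no erythrocytes) in Hanks' buffer at 2.6×10^6 cells/mL, 37 °C, 20 min; preincubated 8 min with desensitizing agent (in BSA) or BSA alone, then cytochalasin B 5 μg/mL for 2–4 min, challenged 5 min (200 nM PAF or 17 nM FMLP). Supernatant assayed for net β-glucuronidase release, 14 experiments; unpaired t-test versus BSA.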

For experiment [11], the species on record is Homo sapiens. Kind of experiment: Desensitizing action on human PMN degranulation response, in the presence of PAF (200 nM) at the dose of 8 nM. In a few lines:
as §2

pEC50: −log10 of the molar value.

Turning to `CCCCCCCCCCCCCCCCCCOCC(COP(=O)([O-])OCC[N+](C)(C)C)OC(C)=O` (configuration not stated), the Degranulating activity in the experiment listed under Homo sapiens [1] was 22; in the experiment listed under Homo sapiens [2] it was -1.2. Further, in the experiment filed under Homo sapiens [3], the ED10 worked out at 60 nM. The pEC50 in the experiment filed under Oryctolagus cuniculus is 9.10.

For the compound `CCCCCC/C=C\CCCCCCCCOCC(COP(=O)([O-])OCC[N+](C)(C)C)OC(C)=O` (configuration not stated), the Degranulating activity was 29.5 in the experiment filed under Homo sapiens [4] and 1.4 in the experiment listed under Homo sapiens [5]. In addition, in the experiment listed under Homo sapiens [3], the ED10 was found to be 10 nM. Moreover, in the experiment listed under Oryctolagus cuniculus, the pEC50 is 9.30.

On to `CCCCC/C=C\C/C=C\CCCCCCCCOCC(COP(=O)([O-])OCC[N+](C)(C)C)OC(C)=O` (configuration not stated), for which the Degranulating activity in the experiment listed under Homo sapiens [6] was 26.3; in the experiment filed under Homo sapiens [7], 0.1. The same compound showed an ED10 in the experiment filed under Homo sapiens [3] of 9 nM. In the experiment filed under Oryctolagus cuniculus, the pEC50 is 9.52.

`CCCCCCCC/C=C\CCCCCCCCOCC(COP(=O)([O-])OCC[N+](C)(C)C)OC(C)=O` (configuration not stated): the Degranulating activity worked out at 28.2 in the experiment filed under Homo sapiens [4] and 0.3 in the experiment filed under Homo sapiens [5]. For the same compound, in the experiment filed under Homo sapiens [3], the ED10 is 13 nM. In the experiment listed under Oryctolagus cuniculus, the pEC50 is 9.40.

`CSCC[C@H](NC=O)C(=O)N[C@@H](CC(C)C)C(=O)N[C@@H](Cc1ccccc1)C(=O)O`: the Degranulating activity was 6.2 in the experiment filed under Homo sapiens [8] and 11.9 in the experiment filed under Homo sapiens [9].

Take `CCCCCCCCCCCCCCCCOCC(COP(=O)([O-])OCC[N+](C)(C)C)OC(C)=O` (configuration not stated) [PLATELET ACTIVATING FACTOR]: the results for the Degranulating activity in the experiment listed under Homo sapiens [10] and in the experiment listed under Homo sapiens [11] were 23.6 and -0.2, respectively. In addition, the ED10 in the experiment listed under Homo sapiens [3] was 8 nM. The pEC50 in the experiment filed under Oryctolagus cuniculus was 9.70.
